Results published in ChEMBL document CHEMBL3596154, “Discovery of biaryl carboxylamides as potent RORγ inverse agonists” (Bioorg Med Chem Lett, 2015).
pEC50: −log10 of the molar value.

Columns and labels:
[1] = Clearance in human hepatocytes relative to hepatic blood flow; assay type: ADME, cell-based, Liver, Hepatocyte; conditions: read-out: CLH
[2] = Clearance in rat hepatocytes relative to hepatic blood flow; assay type: ADME, cell-based, Liver, Hepatocyte; conditions: read-out: CLH
[3] = molecular target: T1, Nuclear receptor ROR-alpha (Homo sapiens, UniProt P35398); assay: Inverse agonist activity at Gal4 DNA binding domain-tagged human RORalpha expressed in HEK293T cells assessed as effect on receptor-mediated transcriptional activity by luciferase reporter gene assay; assay type: cell-based, HEK-293T
T1 sequence (P35398 whole entry): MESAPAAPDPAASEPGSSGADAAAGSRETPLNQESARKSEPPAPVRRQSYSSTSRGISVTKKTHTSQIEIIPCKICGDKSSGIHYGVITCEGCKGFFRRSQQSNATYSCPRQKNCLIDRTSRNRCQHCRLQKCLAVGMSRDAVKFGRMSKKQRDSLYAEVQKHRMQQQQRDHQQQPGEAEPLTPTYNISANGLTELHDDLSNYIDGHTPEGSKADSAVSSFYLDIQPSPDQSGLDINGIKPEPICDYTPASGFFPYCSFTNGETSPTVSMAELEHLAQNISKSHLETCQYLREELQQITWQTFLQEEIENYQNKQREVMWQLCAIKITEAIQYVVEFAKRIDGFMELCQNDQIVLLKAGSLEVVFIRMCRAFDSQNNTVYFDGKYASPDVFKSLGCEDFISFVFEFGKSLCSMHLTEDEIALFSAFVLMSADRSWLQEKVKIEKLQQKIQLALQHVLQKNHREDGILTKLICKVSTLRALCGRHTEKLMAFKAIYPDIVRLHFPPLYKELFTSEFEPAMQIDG
Method in brief: (§1)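 Gal4 reporter assay in 293T cells with the same format as the RORγ Gal4 assay, using Gal4DBD:RORαLBD or Gal4DBD:RORβLBD constructs. Transfection, then compound treatment, then lysis and dual-flash luciferase luminescence. Activity measured in dose-response.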

[4] = molecular target: T2, Nuclear receptor ROR-beta (Homo sapiens, UniProt Q92753); assay: Inverse agonist activity at Gal4 DNA binding domain-tagged human RORbeta expressed in HEK293T cells assessed as effect on receptor-mediated transcriptional activity by luciferase reporter gene assay; assay type: cell-based, HEK-293T; method in brief: as §1
T2 sequence (Q92753 whole entry): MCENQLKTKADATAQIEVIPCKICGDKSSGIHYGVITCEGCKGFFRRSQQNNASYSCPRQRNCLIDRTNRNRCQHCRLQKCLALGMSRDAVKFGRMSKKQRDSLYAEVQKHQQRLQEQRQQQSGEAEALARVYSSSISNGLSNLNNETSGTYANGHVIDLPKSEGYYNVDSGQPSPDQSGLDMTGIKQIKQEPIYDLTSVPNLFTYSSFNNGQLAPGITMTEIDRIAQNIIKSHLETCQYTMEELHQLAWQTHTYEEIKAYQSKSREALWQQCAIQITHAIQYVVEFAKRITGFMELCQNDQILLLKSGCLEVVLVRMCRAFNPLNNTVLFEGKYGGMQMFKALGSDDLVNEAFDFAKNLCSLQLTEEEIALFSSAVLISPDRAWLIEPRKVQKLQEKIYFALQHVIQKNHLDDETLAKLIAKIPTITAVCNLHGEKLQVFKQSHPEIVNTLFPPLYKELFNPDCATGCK

[5] = molecular target: T3, Nuclear receptor subfamily 1 group I member 2 (Homo sapiens, UniProt O75469); assay: Antagonist activity at Gal4 DNA binding domain-tagged human PXR ligand binding domain expressed in HEK293 cells assessed as inhibition of receptor-mediated transcriptional activity by luciferase reporter gene assay; assay type: cell-based
T3 sequence (O75469 whole entry): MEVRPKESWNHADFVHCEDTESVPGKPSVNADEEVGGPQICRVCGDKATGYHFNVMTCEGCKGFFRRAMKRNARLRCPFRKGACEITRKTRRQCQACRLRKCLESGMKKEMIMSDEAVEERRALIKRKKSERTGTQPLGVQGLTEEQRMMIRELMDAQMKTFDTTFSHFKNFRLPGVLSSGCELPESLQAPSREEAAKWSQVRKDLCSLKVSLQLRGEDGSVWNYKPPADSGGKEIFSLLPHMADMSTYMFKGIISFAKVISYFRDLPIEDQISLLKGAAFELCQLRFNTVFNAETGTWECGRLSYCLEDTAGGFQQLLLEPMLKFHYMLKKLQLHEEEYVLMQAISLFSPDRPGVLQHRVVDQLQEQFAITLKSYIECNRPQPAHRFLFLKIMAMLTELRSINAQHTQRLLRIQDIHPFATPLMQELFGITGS
Method in brief: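 Screened by ChemPartner in HEK293 cells transiently co-transfected with a Gal4DBD-human NR LBD construct and a UAS-Luc reporter. Run in antagonist mode, read as % inhibition at a single concentration. Commercial reference compounds were run alongside in the same assay.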

[6] = molecular target: T3, Nuclear receptor subfamily 1 group I member 2; assay: Agonist activity at Gal4 DNA binding domain-tagged human PXR ligand binding domain expressed in HEK293 cells assessed as activation of receptor-mediated transcriptional activity by luciferase reporter gene assay; assay type: cell-based
Method in brief: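 Screened by ChemPartner as a cell-based transient co-transfection reporter assay in HEK293 cells, using a Gal4DBD-human NR LBD construct with UAS-Luc. Run in agonist mode, read as % activation at a single concentration. Commercial reference compounds were profiled in the same assay for validation.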

[7] = Half life in rat at 2 mg/kg, iv; assay type: ADME, organism-based; conditions: in vivo
Method in brief: (§2)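 Rats dosed at 2.0 mg/kg intravenously in SPEW vehicle. Plasma exposure profiled for T1/2 and Cmax.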

[8] = AUC (infinity) in rat at 2 mg/kg, iv; assay type: ADME, organism-based; parameters: dose 2 mg/kg, time infinity, route intravenous; conditions: in vivo
Method in brief: (§3)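 Rat PK; iv dosing at 2.0 mg/Kg in SPEW vehicle, oral dosing at 10 mg/Kg in 0.1% CMC-0.2%Tween; AUCinf reported in ng*hr/mL.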

[9] = AUC (infinity) in rat at 10 mg/kg, po; assay type: ADME, organism-based; parameters: dose 10 mg/kg, route oral, time infinity; conditions: in vivo; method in brief: as §3
[10] = Cmax in rat at 2 mg/kg, iv; assay type: ADME, organism-based; parameters: dose 2 mg/kg, route intravenous; conditions: in vivo; method in brief: as §2
[11] = Cmax in rat at 10 mg/kg, po; assay type: ADME, organism-based; parameters: dose 10 mg/kg, route oral; conditions: in vivo
Rattus norvegicus = assay: Clearance in rat at 2 mg/kg, iv relative to hepatic blood flow; assay type: ADME, organism-based, Liver; conditions: in vivo
Method in brief: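 Rats given 2.0 mg/kg iv in SPEW vehicle. Clearance is expressed as % of hepatic blood flow (%Qh).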

[12] = Oral bioavailability in rat at 10 mg/kg; assay type: ADME, organism-based; conditions: in vivo

- hepatic extraction ratio [1]: 0.51
- hepatic extraction ratio [2]: 0.65
- pEC50 [3]: 5.08
- pEC50 [4]: 5.71
- inhibition (INH) [5]: < 50%
- Activity [6]: < 50%
- half-life [7]: 9.6 h
- AUC(0-inf) [8]: 1540 ng·h/mL
- AUC(0-inf) [9]: 3130 ng·h/mL
- Cmax [10]: 2740 ng/mL
- Cmax [11]: 1210 ng/mL
- CLH (Rattus norvegicus): 40%
- bioavailability [12]: 41%
SMILES: [2H]C([2H])([2H])N(C(=O)c1c(F)cccc1Cl)c1ccc(-c2cc(C(N)=O)ccc2Cl)cc1OCC(F)(F)F
